In ChEMBL document CHEMBL1158729, “Antioxidant phenolic glycosides from Moricandia arvensis” (J Nat Prod, 2005):
In brackets after ≈: the same amount, converted by molar mass. Activity calls are given as the source filed them. The calls are words filed in the database; no cut-off is given here.

Columns and labels:
Format in all cases: functional
[1] = Antioxidant activity assessed as ABTS radical scavenging activity after 15 mins by TEAC method
Procedure, shortened: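 ABTS radical cation formed from 7 mM ABTS with potassium persulfate (2.4 mM final), held 16 h dark at room temperature, then diluted with water to A734 0.700 ± 0.03. Samples in H2O-EtOH at 5-8 concentrations (0 to 20 µM final). A734 decrease read at 1, 2, 5, 10, 15 min, triplicate, with solvent blanks. Expressed as mM Trolox equivalent to 1.0 mM or 1 mg/mL sample.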

[2] = Antioxidant activity assessed as reduction of […]/ferricyanide complex after 20 mins
Procedure, shortened: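 Samples (0.02-1.0 mg) in water, mixed with […] phosphate buffer pH 6.6 and 1% potassium ferricyanide, 20 min at 50 °C. Reaction stopped with 10% TCA, centrifuged, and supernatant mixed with water and 0.1% FeCl3. A700 read against blank. Means of three independent samples fitted by linear regression. IC50 taken as the concentration giving an absorbance change of 0.50. α-Tocopherol and quercetin used as standards.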

[3] = test system: Radical scavenging activity; test: Antioxidant activity assessed as DPPH radical scavenging activity at 15 ug/mL after 30 to 45 mins
Procedure, shortened: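 Sample added to freshly prepared 0.004% DPPH in MeOH (final-volume ratio 50:950 µL), vortexed 15 s. Absorbance at 515 nm read at room temperature after 30-45 min, once steady state was reached. Triplicate. % inhibition = (1 − As/A0) × 100 against control. α-Tocopherol and quercetin used as standards.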

COC(=O)/C=C/c1cc(O)cc(O[C@@H]2O[C@H](CO)[C@@H](O)[C@H](O)[C@H]2O)c1 showed a Trolox equivalent antioxidant capacity (TEAC) [1] of 0.35 mM and an IC50 [2] of 630.8 µg/mL (≈ 1770 µM).

For OC[C@H]1O[C@@H](OCCc2ccccc2)[C@H](O)[C@@H](O)[C@@H]1O, the Activity [1] was “inactive” and the Activity [2] was “inactive”.

Molecule O=C(/C=C/c1ccc(O[C@@H]2O[C@H](CO)[C@@H](O)[C@H](O)[C@H]2O)c(O)c1)O[C@@H]1O[C@H](CO)[C@@H](O)[C@H](O)[C@H]1O has a Trolox equivalent antioxidant capacity (TEAC) [1] of 1.06 mM and an IC50 [2] of 95.9 µg/mL (≈ 190 µM).

With O=C(O[C@@H]1O[C@H](CO)[C@@H](O)[C@H](O)[C@H]1O)c1ccc(O)cc1 the Activity [1] was “inactive” and the Activity [2] was “inactive”.

With COC(=O)/C=C/c1ccc(O[C@@H]2O[C@H](CO)[C@@H](O)[C@H](O)[C@H]2O)c(O)c1 the Trolox equivalent antioxidant capacity (TEAC) [1] was 0.89 mM and the IC50 [2] was 486.2 µg/mL (≈ 1360 µM).

In the case of O=c1c(O)c(-c2ccc(O)c(O)c2)oc2cc(O)cc(O)c12 [QUERCETIN], the Activity [1] is reported as 4.26 mM, the IC50 [2] is reported as 24.4 µg/mL (≈ 80.7 µM) and the Activity [3] is reported as 87%.

Work on C[C@@H]1O[C@@H](Oc2cc(O)c3c(=O)c(O[C@@H]4O[C@H](CO)[C@@H](O)[C@H](O)[C@H]4O)c(-c4ccc(O[C@@H]5O[C@H](CO)[C@@H](O)[C@H](O)[C@H]5O)c(O)c4)oc3c2)[C@H](O)[C@H](O)[C@H]1O [MORICANDIN] yielded a Trolox equivalent antioxidant capacity (TEAC) [1] of 1.23 mM, an IC50 [2] of 48.1 µg/mL (≈ 62.3 µM) and an Activity [3] of 60%.

O=C(O[C@@H]1O[C@H](CO)[C@@H](O)[C@H](O)[C@H]1O)c1ccc(O[C@@H]2O[C@H](CO)[C@@H](O)[C@H](O)[C@H]2O)cc1 showed a Trolox equivalent antioxidant capacity (TEAC) [1] of 0.28 mM and an IC50 [2] of 735.4 µg/mL (≈ 1590 µM).

O=C(/C=C/c1ccc(O)c(O)c1)O[C@@H]1O[C@H](CO)[C@@H](O)[C@H](O)[C@H]1O gave a Trolox equivalent antioxidant capacity (TEAC) [1] of 1.91 mM, an IC50 [2] of 33.5 µg/mL (≈ 97.9 µM) and an Activity [3] of 72%.

With Cc1c(C)c2c(c(C)c1O)CC[C@@](C)(CCC[C@H](C)CCC[C@H](C)CCCC(C)C)O2 [ALPHA-TOCOPHEROL] the IC50 [2] was 106.9 µg/mL (≈ 248 µM) and the Activity [3] was 87%.
